Measured values reported in ChEMBL document CHEMBL1125811, “Potential antitumor agents. 63. Structure-activity relationships for side-chain analogues of the colon 38 active agent 9-oxo-9H-xanthene-4-acetic acid” (J Med Chem, 1991).

Columns and labels:
Mus musculus [1] = experiment: Optimal dose to achieve the level of activity cited in colon 38 tumors after intraperitoneal administration in mice.; type: functional
Method in brief: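 BDF1 mice bearing s.c. colon 38 tumors (4-8 mm) given a single i.p. dose of sodium salt in water. Full dose profile run at 1.5-fold intervals. Tumors removed at 24 h for histological necrosis scoring. Optimal dose is the minimum dose in mg/kg reaching the cited activity level.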

Mus musculus [2] = species on record: Mus musculus; experiment: The compound was evaluated for its ability to cause early haemorrhagic necrosis of colon 38 tumors in mice; Value ranges from 50-90%; type: functional
Method in brief: (§1)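 Colon 38 fragments implanted s.c. in BDF1 mice and grown to 4-8 mm diameter. Single i.p. dose of sodium salt in water, escalated in 1.5-fold steps up to 750 mg/kg or the maximum nonlethal dose. Triplicate testing, groups of five mice. Tumors excised after 24 h, formalin-fixed, H&E-stained and scored histologically: ++ for 90-100% necrosis, + for 50-90%, - for consistently <50%.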

[3] = Relative measure of lipophilicity was determined by using 4'-(9-acridinylamino)-methanesulfonanilide as internal standard; type: physicochemical; conditions: octanol/water
Method in brief: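 Rm determined by liquid-liquid chromatography, with AMSA as internal standard.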

Mus musculus [4] = species on record: Mus musculus; experiment: Ability to cause early haemorrhagic necrosis of colon 38 tumors in mice.; type: functional; set-up: concentration or dose not given beside the values; method in brief: as §1
[5] = Range of dose (highest nontoxic to minimum effective) over which 50-90% necrosis was achieved in mice; set-up: unit not given here
Method in brief: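 Single i.p. dose of sodium salt in water to BDF1 mice bearing s.c. colon 38 tumors. Doses escalated 1.5-fold. Tumor necrosis read histologically at 24 h. Range recorded from highest nontoxic to minimum effective dose giving 50-90% necrosis, only where activity occurred at more than one dose level.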

Structure (SMILES)	Rm [3]	OD (Mus musculus [1])	Activity (Mus musculus [2])	Activity (Mus musculus [4])	Range [5]
NC(C(=O)O)c1cccc2c(=O)c3ccccc3oc12 (configuration not stated)	-0.53	750 mg/kg	90%	–	–
CCOP(=O)(O)Cc1cccc2c(=O)c3ccccc3oc12	-0.04	750 mg/kg	–	<50%	–
O=c1c2ccccc2oc2c(CS(=O)(=O)O)cccc12	-0.59	330 mg/kg	–	<50%	–
O=C(O)COc1cccc2c(=O)c3ccccc3oc12	0.21	750 mg/kg	–	<50%	–
Cc1cccc2c(=O)c3cccc([C@@H](C)C(=O)O)c3oc12	–	220 mg/kg	–	>90%	220
O=C(O)C(O)c1cccc2c(=O)c3ccccc3oc12 (configuration not stated)	0.04	750 mg/kg	90%	–	–
O=C(Cc1cccc2c(=O)c3ccccc3oc12)NS(=O)(=O)c1ccccc1	0.51	750 mg/kg	–	<50%	–
N=C(N)SCc1cccc2c(=O)c3ccccc3oc12	-0.2	220 mg/kg	–	<50%	–
CC(C(=O)O)c1cccc2c(=O)c3ccccc3oc12 (configuration not stated)	0.85	500 mg/kg	–	>90%	500
O=C(O)c1cccc2c(=O)c3ccccc3oc12	0.49	220 mg/kg	–	<50%	–
COC(C(=O)O)c1cccc2c(=O)c3ccccc3oc12 (configuration not stated)	0.49	750 mg/kg	–	<50%	–
O=C(O)C(F)c1cccc2c(=O)c3ccccc3oc12 (configuration not stated)	0.75	750 mg/kg	–	<50%	–
Cc1cccc2c(=O)c3cccc([C@H](C)C(=O)O)c3oc12	–	65 mg/kg	–	>90%	–

Continued, in another order:

Rm [3]	Structure (SMILES)	OD (Mus musculus [1])	Activity (Mus musculus [2])	Activity (Mus musculus [4])	Range [5]
-0.24	CN(C)CCOC(=O)Cc1cccc2c(=O)c3ccccc3oc12	330 mg/kg	90%	–	–
0.88	Cc1cccc2c(=O)c3cccc(C(C)C(=O)O)c3oc12 (configuration not stated)	150 mg/kg	–	>90%	150
0.49	Cc1ccc2c(=O)c3cccc(CC(=O)O)c3oc2c1C [VADIMEZAN]	30 mg/kg	–	>90%	30
-0.48	O=c1c2ccccc2oc2c(CP(=O)(O)O)cccc12	750 mg/kg	–	<50%	–
0.64	O=C(O)Cc1cccc2c(=O)c3ccccc3oc12	220 mg/kg	–	>90%	–
-0.27	CN(C)CCNC(=O)Cc1cccc2c(=O)c3ccccc3oc12	750 mg/kg	90%	–	–
0.7	O=C(O)CCc1cccc2c(=O)c3ccccc3oc12	500 mg/kg	90%	–	–
